# Results taken from ChEMBL document CHEMBL1128317, “Phenoxypropylamines: a new series of squalene synthase inhibitors” (J Med Chem, 1995).
# Biological target: T1, Squalene synthase (Rattus norvegicus, UniProt Q02769)
# T1 sequence (Q02769 whole entry): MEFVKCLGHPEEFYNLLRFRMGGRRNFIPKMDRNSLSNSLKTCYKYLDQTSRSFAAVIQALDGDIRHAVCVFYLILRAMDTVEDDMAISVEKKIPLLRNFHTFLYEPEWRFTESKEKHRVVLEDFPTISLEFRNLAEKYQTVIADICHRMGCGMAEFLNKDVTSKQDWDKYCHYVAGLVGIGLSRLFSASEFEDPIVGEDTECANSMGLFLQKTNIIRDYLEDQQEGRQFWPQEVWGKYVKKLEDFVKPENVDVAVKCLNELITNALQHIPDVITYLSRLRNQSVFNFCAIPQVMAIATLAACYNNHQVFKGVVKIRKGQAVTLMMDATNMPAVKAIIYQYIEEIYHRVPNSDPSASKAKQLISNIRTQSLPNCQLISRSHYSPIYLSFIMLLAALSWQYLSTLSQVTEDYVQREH
# Experiment: Inhibition of rat microsomal squalene synthase
# How it was run: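 Rat liver microsomal protein (20 μg) incubated at 37 °C in 50 mM potassium phosphate with 4.95 mM MgCl2, 9.9 mM KF and 0.9 mM NADPH. 1-[3H]farnesyl pyrophosphate was added to 20 μM final, and the reaction was stopped after 15 min with 4% KOH. Labeled squalene was isolated on a C18 column. IC50 was derived from % inhibition versus controls (duplicates per concentration, 6–8 controls).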
smiles,measurement,value
CC(C)=CCC/C(C)=C/c1ccccc1OCCCN(C)C(C)C,IC50,> 2500 nM
C=CCc1cc(OCCCC)ccc1OCCCNC(C)C,IC50,0.6 nM
CC(C)=CCC/C(C)=C/CC/C(C)=C/CCOP(=O)(O)C(=O)O,IC50,30000 nM
CC(=O)Nc1ccc(OCCCNC(C)C)cc1,IC50,> 2500 nM
CCCCOc1ccc(OCC(CNC(C)C)OC)cc1 (stereo not given),IC50,3300 nM
CC(C)NCCCOc1ccc(-c2cccnc2)cc1,IC50,> 2500 nM
CC(C)NCC(O)COc1ccc(-c2ccccc2)cc1 (stereo not given),IC50,3000 nM
CCC(=O)Nc1ccc(OCCCNC(C)C)c(Cc2ccccc2)c1,IC50,0.6 nM
CCCCOc1ccc(OCCCNC(C)C)cc1,IC50,56 nM
C=CCc1cc(N)ccc1OCCCNC(C)C,IC50,250 nM
CCC(=O)Oc1ccc(OCCCNC(C)C)cc1,IC50,3 nM
C=CCc1ccccc1OCC(O)CNC(C)C (stereo not given) [ALPRENOLOL],IC50,4200 nM
C=CCc1cc(C(=O)CCC)ccc1OCC(O)CNC(C)C (stereo not given),IC50,4.5 nM
CCC(=O)Nc1ccc(OCC(O)CNC(C)C)c(Cc2ccccc2)c1 (stereo not given),IC50,900 nM
CCOC(=O)c1ccc(OCC(O)CNC(C)C)cc1 (stereo not given),IC50,1400 nM
C=CCc1cc(C(=O)CCC)ccc1OCCCNC(C)C,IC50,1 nM
CC(C)NCCCOc1ccc(-c2ccccc2)cc1,IC50,170 nM
C=CCc1cc(NC(=O)CC)ccc1OCCCNC(C)C,IC50,5 nM
C=CCc1cc(C(=O)OCC)ccc1OCCCNC(C)C,IC50,0.05 nM
C=CCc1ccccc1OCCCNC(C)C,IC50,56 nM
CC(C)NCCCOc1cccc(-c2ccccc2)c1,IC50,600 nM
C=CCc1cc(NC(C)=O)ccc1OCCCNC(C)C,IC50,65 nM
CC(C)NCCCOc1ccccc1Cc1ccccc1,IC50,12 nM
CC(C)NCC(O)COc1ccccc1Cc1ccccc1 (stereo not given),IC50,8800 nM
C=CCc1cc(-c2ccccc2)ccc1OCCCNC(C)C,IC50,0.004 nM
